Source: PubChem
A selection: hits, their analogues and other compounds. The true share with any hit is near 3.3%.
Myeloid diff 2: promotes myeloid progenitor differentiation. ER-HoxA9 myeloid progenitors, lysozyme-GFP differentiation, flow cytometry. calls only at 10 µM. 360,000 compounds, 1% hits;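 active means normalized GFP-positive differentiation at or above the plate's own cutoff, the solvent-only control mean plus 3 SD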;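 further: cells exposed to compound for four days before flow analysis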
ATG4B inhibitor: inhibitors of human ATG4B cysteine protease; inhibition, % at 8.33 µM; 340,000 compounds, 0.51% hits; ATG4B cleavage of LC3-PLA2, NBD-HPC fluorescence, 1 h; Q9Y4P1; in the data active means inhibition above about 40%
Target sequence (Q9Y4P1 whole entry, looked up): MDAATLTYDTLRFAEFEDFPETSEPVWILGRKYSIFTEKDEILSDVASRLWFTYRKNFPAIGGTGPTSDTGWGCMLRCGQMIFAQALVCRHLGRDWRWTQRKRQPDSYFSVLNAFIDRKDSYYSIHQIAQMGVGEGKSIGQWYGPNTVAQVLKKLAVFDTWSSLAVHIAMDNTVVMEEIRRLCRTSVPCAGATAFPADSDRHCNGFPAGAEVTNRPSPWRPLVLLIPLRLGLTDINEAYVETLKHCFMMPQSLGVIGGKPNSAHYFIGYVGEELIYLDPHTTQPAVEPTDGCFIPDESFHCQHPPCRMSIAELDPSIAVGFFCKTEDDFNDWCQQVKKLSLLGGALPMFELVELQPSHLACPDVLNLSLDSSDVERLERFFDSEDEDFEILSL
ABCB6 inh MLPCN: human ABCB6 transporter inhibition; Q9NP58; K562-ABCB6 porphyrin accumulation, flow cytometry, 1 h; hits give low values; 360,000 compounds, 0.19% hits; fluorescence ratio to DMSO, % at 10 µM;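 active means fluorescence ratio to DMSO below 75%, the collection mean minus 3 SD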;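 further: signal is porphyrin accumulated inside mitochondria; 100% equals median channel fluorescence of DMSO control wells; lower ratio means ABCB6 inhibition with less porphyrin fluorescence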
Granule exo inh: blocks lytic granule exocytosis; TALL-104 LAMP-1 surface exposure, flow cytometry; cells stimulated with thapsigargin and PMA; inhibition, % at 10 µM; 360,000 compounds, 0.66% hits;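 active means inhibition above about 55%, limit read from the data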
CendR NRP1 mod: alters CendR peptide binding to human NRP-1; FAM-RPARPAR peptide binding to NRP-1, fluorescence polarization; 360,000 compounds, 0.85% hits; inhibition, % at 25 µM;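 active means inhibition or corrected inhibition above about 18%, plus a signal ratio from 0.5 to 1.5, limit read from the data, passing the limit was not always enough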
Arrestin-AP2 inh: blocks beta-arrestin peptide binding to AP2 adaptin; FITC-arrestin peptide / GST-AP2 beads, flow cytometry; AP2 beta2 appendage carries R879A mutation; inhibition, % at 10 µM; 340,000 compounds, 0.31% hits; AID 504490;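 active means inhibition above a set limit, near 3 SD of compounds lacking own fluorescence, cut at about 54% in these data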;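 further: plate controls were DMSO wells for no effect and 5 µM unlabelled arrestin peptide for full effect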
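System: GST-tagged AP2 beta2-adaptin appendage (R879A) on 4 µm glutathione beads / Reagent: FITC-arrestin peptide, 50 nM / Detection: HyperCyt-sampled flow cytometry, FL1 channel, ex 488/em 535 nm / Timing: 12 min plus 1 h, RT / Buffer or medium: PBS plus Tween 20 (0.05%) and BSA (0.1%)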
Myeloid diff: myeloid differentiation induction. shares compounds with Myeloid diff 2. ER-HoxA9 myeloid progenitors, GFP/Mac1 double-positive flow. calls only. 2,300 compounds, 2% hits;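 active means share of green or green-and-red cells above 9 and 9% in run 1 or 4 and 3% in run 2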
GFP autofluor: compound fluorescence in myeloid differentiation counter-screen. 2,300 compounds, 7.4% hits. ER-HoxA9 myeloid progenitors, no estrogen, GFP autofluorescence flow cytometry; vehicle wells 0%, positive control 100%. AID 651707. shares compounds with Myeloid diff 2. fluorescence response, % (concentration not given with the values);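 active means over 5% cells positive for green fluorescent reporter, or over 2% positive for both it and APC stain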;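 further: range taken on the double positive population between DMSO and positive control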
* = called active by the depositor; i = inactive; . = no result given; + = active, no number.

SMILES | Myeloid diff 2 | ATG4B inhibitor | ABCB6 inh MLPCN | Granule exo inh | CendR NRP1 mod | Arrestin-AP2 inh | Myeloid diff | GFP autofluor
O=c1cc(-c2ccc(O)cc2)oc2c(O)c(O)c(O)c(O)c12 | i | 9 | 93 | 2 | -46 | 6 | i | 1
Cc1nc(-n2[nH]c3c(c2=O)CCCC3)[nH]c(=O)c1Cc1ccccc1 | i | -13 | 100 | -2 | -177 | -8 | i | 0
CCC(Oc1nc2ccccc2nc1-c1ccccc1NC(C)=O)C(=O)c1ccccc1 (centres undefined) | + | -23 | 94 | -4 | -1 | -2 | i | 0
CCCCNC(=O)Nc1ccnn1C1CCCCC1 | i | -16 | 95 | 0 | 11 | 5 | . | .
Cn1c(-c2ccccc2)c[n+]2c1-c1ccccc1C2 | i | -8 | 100 | 2 | 11 | 3 | + | 0
Oc1cccc(Nc2c3ccccc3nc3ccccc23)c1 | . | -1 | 101 | 28 | 9 | 22 | . | .
Nc1nnc(N)c2ccccc12 | + | 4 | 101 | -1 | 15 | 0 | i | 0
COc1ccc(NC(=O)N(C)[C@H]2C[C@H]3c4[nH]c5ccc(-c6ccc7c(c6)OCO7)cc5c4CCN3C[C@H]2[C@H](C)O)cc1 | i | . | 103 | 34 | -13 | . | i | 0
C=C1CCN([C@@H](Cc2ccccc2)C(=O)NCCC(C)C)S(=O)(=O)c2ccccc21 | i | -3 | 89 | 38 | 16 | 5 | . | .
CCOc1ccc(N2C(=O)CC(Sc3n[nH]c(-c4ccccc4)n3)C2=O)cc1 (centres undefined) | i | -10 | 103 | 9 | 7 | -9 | . | .
O=C1c2cccc3c(N4CCCCC4)ccc(c23)C(=O)N1c1cccc(O)c1 | + | -6 | 204 | 22 | -7 | 8 | i | 0
COc1ccc(/C=C/C(=O)NC2CCCCCCC2)cc1S(=O)(=O)N1CCOCC1 | i | -12 | 98 | 6 | 0 | 18 | i | 0
OC(c1ccccc1)(c1nc(-c2cc(F)cc(F)c2)cs1)C(F)(F)F (centres undefined) | i | . | 96 | -5 | -13 | . | . | .
C=CCN1C(=O)/C(=C2/Sc3ccccc3N2CCCS(=O)(=O)O)SC1=S | i | 27 | 93 | 0 | -35 | 12 | . | .
Cc1ccc2c(Cl)cc(Cl)c(O)c2n1 | i | -3 | 105 | 22 | 8 | -1 | . | .
COc1ccc(C(=O)Nn2cnc3scc(-c4cccs4)c3c2=O)c(O)c1 | i | 17 | 102 | 0 | 8 | 23 | i | 0
CC1CC1C(=O)OCC(=O)NNC(=O)c1ccc([N+](=O)[O-])cc1 (centres undefined) | i | -8 | 95 | -1 | 3 | 4 | . | .
CC1CC(C)CN(CCCNC(=O)C2CCC(=O)N2C2CCCC2)C1 (centres undefined) | i | 8 | 101 | 0 | -4 | 2 | i | 0
CCOc1ccc(N2C(=O)CS/C2=N/NC(=O)COc2ccc3ccccc3c2)cc1 | i | -5 | 97 | 6 | 15 | 6 | i | 1
CSc1nc(Oc2ccc3ccccc3c2)c2sccc2n1 | + | 6 | 95 | 1 | -25 | 0 | i | 0
COC(=O)c1ccc(CSc2nc3ccccc3c(=O)n2-c2ccc(OC)c(OC)c2)o1 | i | 19 | 94 | 3 | -12 | 3 | . | .
O=C(CN1CCCCC1)Nc1nnc(-c2ccc([N+](=O)[O-])cc2)s1 | i | 6 | 108 | 5 | -8 | 7 | i | 0
N#CC1=C(S)N(c2ccccc2)C(c2ccc(-c3cc(Cl)ccc3Cl)o2)NC1=O (centres undefined) | i | 27 | 110 | 6 | -10 | 22 | i | 0
Cc1ccc2c(c1)CCCN2CC(=O)N(C)c1c(N)n(Cc2ccccc2)c(=O)[nH]c1=O | i | -6 | 103 | 3 | 140 | 15 | i | 2
COC(=O)c1ccc(NC(=O)c2cc(-c3ccccn3)nc3ccccc23)cc1 | + | 0 | 104 | -1 | 1 | -4 | i | 0
SMILES | Myeloid diff 2 | ATG4B inhibitor | ABCB6 inh MLPCN | Granule exo inh | CendR NRP1 mod | Arrestin-AP2 inh | Myeloid diff | GFP autofluor
COc1ccccc1OCc1nnc(SCC(=O)N2CCCCC2)o1 | i | -1 | 99 | 6 | 1 | -1 | . | .
Cc1ccccc1CN(c1ccc(C(=O)Nc2ccccc2C(=O)NCc2ccco2)cc1)S(C)(=O)=O | i | -6 | 107 | -2 | 9 | 4 | i | 0
O=c1[nH]c(C2CCN(S(=O)(=O)/C=C/c3ccccc3)CC2)nc2c1nnn2Cc1ccc(F)cc1 | i | -15 | 101 | -6 | 0 | -3 | . | .
CC(=O)c1c(C)n(CC(=O)NCc2ccc3c(c2)OCO3)c2ccccc12 | + | -1 | 94 | 0 | 5 | 15 | i | 98*
Cc1ccc(C(=O)N2c3ccccc3Sc3ccccc32)cc1 | i | . | 97 | -1 | -5 | . | . | .
C=CCNC(=O)C1CCCN(S(C)(=O)=O)C1 (centres undefined) | i | 0 | 82 | -2 | 6 | 12 | i | 0
COc1ccc(Cn2nnnc2C(c2cccnc2)N2CCN(c3ccc(O)cc3)CC2)cc1 (centres undefined) | i | -11 | 98 | -2 | -9 | -8 | i | 5
Cc1ccc(C)c(OCc2nnc(N)s2)c1 | i | -1 | 106 | 6 | 17 | 2 | i | 0
Cc1ccc(CC(=O)Nc2ccc(S(=O)(=O)Nc3nccc(C)n3)cc2)cc1 | i | 1 | 102 | -9 | 4 | 17 | i | 1
CCOc1ccc(N=c2scc(-c3ccc(OC)cc3)n2CCO)cc1 | i | -12 | 95 | 0 | 0 | 21 | i | 0
FC(F)(F)c1cccc(Nc2cc(-c3ccccc3)nc3ncnn23)c1 | i | -1 | 100 | 1 | 13 | -3 | . | .
Cn1nccc1C(=O)Nc1sc2c(c1C(N)=O)CCCC2 | i | -8 | 99 | -3 | -2 | 7 | i | 0
Clc1ccc2nc(-c3ccc4c(c3)OCO4)cn2c1 | i | 1 | 95 | -1 | -5 | 8 | i | 0
CCn1c(-c2sc(-c3ccccc3)nc2C)n[nH]c1=S | + | -5 | 105 | 9 | 3 | -12 | i | 0
COc1cc(/C=C2\SC(=S)N(NC(=O)c3ccc(O)c(OC)c3)C2=O)ccc1O | i | 1 | 249 | 20 | -216 | 4 | i | 28*
Cn1c(N)c(C(=O)COC(=O)CCC2CCCC2)c(=O)n(C)c1=O | i | 1 | 98 | 2 | 8 | 1 | . | .
